From ChEMBL document CHEMBL3877245 (Eur J Med Chem, 2016) come the findings set out here.

What is called Ki is the equilibrium dissociation constant of an inhibitor or competing ligand from its target. The term IC50 denotes the concentration that inhibits the measured activity by half. One may read the pIC50 as −log10 of the IC50, conventionally taken in molar units. Usually EC50 stands for the concentration giving half of the maximal effect. Low readings indicate greater potency, high ones weaker potency. One may read the pEC50 as the negative decadic logarithm of the EC50, by convention in mol/L. Low readings indicate a large EC50, high ones a small EC50. As usually defined, the inhibition is the share of the control response that was lost under treatment.

Data set [1] deals with Neuronal acetylcholine receptor; alpha4/beta4 (Rattus norvegicus, UniProt P09483+P12392). Description: Displacement of [3H]epibatidine from rat alpha4beta4 nAChR by liquid scintillation counting. The data set is classed as protein-complex assay.
Data set [2] addresses T1, Neuronal acetylcholine receptor; alpha4/beta2 (Homo sapiens, UniProt P17787+P43681). Description: Antagonist activity at human alpha4beta2 expressed in human SH-EP1 cells assessed as reduction in carbamylcholine induced 86Rb+ efflux preincubated for 10 mins followed by carbamylcholine addition measured after 5 mins by Cherenkov counting. Type of data set: cell-based. The procedure, abridged:
(§1)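 Same 86Rb+-loaded cells and pH 7.4 efflux buffer. Cells lysed in 0.1 M NaOH/0.1% SDS and Cerenkov counted. Specific efflux = total minus nonspecific (mecamylamine-blocked); inactivation IC50 derived from inhibition of carbamylcholine response.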

Data set [3] in a line: Antagonist activity at alpha3beta4* in human SH-SY5Y cells assessed as reduction in carbamylcholine induced 86Rb+ efflux preincubated for 10 mins followed by carbamylcholine addition measured after 5 mins by Cherenkov counting. The data set is classed as cell-based. The method, boiled down:
as §1

Data set [4] can be described thus: Displacement of [3H]epibatidine from rat forebrain alpha4beta2* nAChR by liquid scintillation counting. (In general: Loss of bound radioactivity is the signal in a displacement assay; it reports binding, not function.)
The nature of data set [5]: Agonist activity at alpha3beta4* nAChR in human SH-SY5Y cells after 9.5 mins by 86Rb+ efflux assay. The data set is classed as cell-based. The procedure, abridged: (§2)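 86Rb+ efflux: cells loaded with ~350,000 cpm 86Rb+ at least 4 h (typically overnight), rinsed with efflux buffer pH 7.4 (130 mM NaCl, 5.4 mM KCl, 2 mM CaCl2, 50 mM HEPES, 5 mM glucose). Test drug alone applied 9.5 min. Efflux normalized, after nonspecific subtraction, to specific efflux of fully efficacious carbamylcholine control; nonspecific defined with carbamylcholine plus mecamylamine; EC50 derived.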

Data set [6] addresses T2, Acetylcholine receptor; alpha1/beta1/delta/gamma (Homo sapiens, UniProt P02708+P07510+P11230+Q07001). Description: Antagonist activity at alpha1beta1gammadelta nAChR in human TE671/RD cells assessed as reduction in carbamylcholine induced 86Rb+ efflux preincubated for 10 mins followed by carbamylcholine addition measured after 5 mins by Cherenkov counting. The data set is classed as cell-based. The procedure, abridged:
as §1

Data set [7] has as its target Neuronal acetylcholine receptor; alpha3/beta2 (Rattus norvegicus, UniProt P04757+P12390). Description: Displacement of [3H]epibatidine from rat alpha3beta2 nAChR by liquid scintillation counting. The data set is classed as protein-complex assay.
In data set [8] the target is T2, Acetylcholine receptor; alpha1/beta1/delta/gamma. Description: Agonist activity at alpha1beta1gammadelta nAChR in human TE671/RD cells after 9.5 mins by 86Rb+ efflux assay. The data set is classed as cell-based. The method, boiled down: as §2
Data set [9] addresses Neuronal acetylcholine receptor; alpha2/beta2 (Rattus norvegicus, UniProt P12389+P12390). Description: Displacement of [3H]epibatidine from rat alpha2beta2 nAChR by liquid scintillation counting. The data set is classed as protein-complex assay.
The target in data set [10] is T1, Neuronal acetylcholine receptor; alpha4/beta2. Description: Agonist activity at human alpha4beta2 nAChR expressed in human SH-EP1 cells after 9.5 mins by 86Rb+ efflux assay. Type of data set: cell-based.
The target in data set [11] is Neuronal acetylcholine receptor; alpha4/beta2 (Rattus norvegicus, UniProt P09483+P12390). Description: Displacement of [3H]epibatidine from rat alpha4beta2 nAChR by liquid scintillation counting. The data set is classed as protein-complex assay.
The target of data set [12] is Neuronal acetylcholine receptor; alpha2/beta4 (Rattus norvegicus, UniProt P12389+P12392). Description: Displacement of [3H]epibatidine from rat alpha2beta4 nAChR by liquid scintillation counting. Type of data set: protein-complex assay.
Chain of Neuronal acetylcholine receptor; alpha2/beta4 (P12389 whole entry): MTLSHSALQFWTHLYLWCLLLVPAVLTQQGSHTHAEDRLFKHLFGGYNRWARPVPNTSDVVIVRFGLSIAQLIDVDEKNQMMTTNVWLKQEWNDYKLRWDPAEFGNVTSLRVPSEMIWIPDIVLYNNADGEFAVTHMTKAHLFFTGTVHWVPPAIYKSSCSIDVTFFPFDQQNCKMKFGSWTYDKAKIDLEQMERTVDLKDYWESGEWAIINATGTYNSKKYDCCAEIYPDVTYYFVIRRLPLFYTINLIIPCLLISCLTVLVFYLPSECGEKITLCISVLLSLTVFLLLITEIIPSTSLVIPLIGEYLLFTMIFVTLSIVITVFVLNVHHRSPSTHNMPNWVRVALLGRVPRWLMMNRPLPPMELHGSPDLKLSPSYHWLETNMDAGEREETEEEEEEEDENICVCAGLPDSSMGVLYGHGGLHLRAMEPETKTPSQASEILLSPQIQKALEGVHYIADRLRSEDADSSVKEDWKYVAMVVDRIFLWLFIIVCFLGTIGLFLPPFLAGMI
Chain of Neuronal acetylcholine receptor; alpha2/beta4 (P12392 whole entry): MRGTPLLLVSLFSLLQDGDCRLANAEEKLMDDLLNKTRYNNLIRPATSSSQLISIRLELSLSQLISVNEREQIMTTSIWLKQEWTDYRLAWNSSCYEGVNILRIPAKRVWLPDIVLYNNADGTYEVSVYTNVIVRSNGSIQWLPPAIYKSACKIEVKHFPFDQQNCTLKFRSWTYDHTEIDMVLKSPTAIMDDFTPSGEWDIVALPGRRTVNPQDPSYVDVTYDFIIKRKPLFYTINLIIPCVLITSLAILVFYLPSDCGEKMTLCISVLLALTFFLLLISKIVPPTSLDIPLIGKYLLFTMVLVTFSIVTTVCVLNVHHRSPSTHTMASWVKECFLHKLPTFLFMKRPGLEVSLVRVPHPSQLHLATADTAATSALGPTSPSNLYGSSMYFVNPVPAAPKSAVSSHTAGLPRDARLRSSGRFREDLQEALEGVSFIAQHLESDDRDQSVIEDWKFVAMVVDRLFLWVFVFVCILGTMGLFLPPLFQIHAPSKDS
The nature of data set [13]: Antidepressant activity in C57BL6 mouse at 5 mg/kg, ip administered 15 mins prior to testing by SmartCube automated system based method. The data set is classed as functional, organism-based. The method, boiled down:
(§3)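 Male C57 BL6 mice, group-housed 4 per cage, 22 °C, 12 h light-dark. Compound dissolved in water, given i.p. at 10 mL/kg, 15 min before automated SmartCube session; behaviour captured by digital video and classified by computer algorithms into a behavioural signature.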

Data set [14] addresses T1, Neuronal acetylcholine receptor; alpha4/beta2. Description: Agonist activity at human (alpha4beta2 )2beta2 expressed in human SH-EP1 cells after 9.5 mins by 86Rb+ efflux assay relative to carbamylcholine. Type of data set: cell-based.
Data set [15] shares this target. Description: Agonist activity at human (alpha4beta2 )2alpha4 expressed in human SH-EP1 cells after 9.5 mins by 86Rb+ efflux assay relative to carbamylcholine. Type of data set: cell-based.
Data set [16] can be described thus: Antidepressant activity in po dosed BALB/cJ mouse assessed as decrease in immobility time administered 30 mins and measured over 6 mins by classical Porsolt's forced swim test. The data set is classed as functional, organism-based. The method, boiled down:
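Male BALB/cJ mice, 8–10 weeks, dosed po in water (10 mL/kg) at 1 and 10 mg/kg; water vehicle, sertraline 20 mg/kg ip as positive control. 30 min later placed in 1 L beaker with 12 cm of 23 °C water; immobility recorded over 6-min trial, total time analysed by ANOVA.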

For data set [17], the target named is Neuronal acetylcholine receptor; alpha3/beta4 (Rattus norvegicus, UniProt P04757+P12392). Description: Displacement of [3H]epibatidine from rat alpha3beta4 nAChR by liquid scintillation counting. Type of data set: protein-complex assay.
A short description of data set [18]: Antidepressant activity in C57BL6 mouse at 10 mg/kg, ip administered 15 mins prior to testing by SmartCube automated system based method. Type of data set: functional, organism-based. The procedure, abridged: as §3
Data set [19] addresses alpha3beta4 nAChR (neuronal acetylcholine receptor alpha3/beta4) (Rattus norvegicus, UniProt P04757+P12392). Description: Displacement of [3H]epibatidine from rat alpha3beta4 nAChR at 10 uM by liquid scintillation counting. The conditions noted are these: probe [3H]epibatidine.

Active and inactive are the calls of the source. The calls are words filed in the database; no cut-off is given here.

Chain of Neuronal acetylcholine receptor; alpha2/beta2 (P12389 whole entry): as the sequence (P12389 whole entry) above
Chain of Neuronal acetylcholine receptor; alpha2/beta2 (P12390 whole entry): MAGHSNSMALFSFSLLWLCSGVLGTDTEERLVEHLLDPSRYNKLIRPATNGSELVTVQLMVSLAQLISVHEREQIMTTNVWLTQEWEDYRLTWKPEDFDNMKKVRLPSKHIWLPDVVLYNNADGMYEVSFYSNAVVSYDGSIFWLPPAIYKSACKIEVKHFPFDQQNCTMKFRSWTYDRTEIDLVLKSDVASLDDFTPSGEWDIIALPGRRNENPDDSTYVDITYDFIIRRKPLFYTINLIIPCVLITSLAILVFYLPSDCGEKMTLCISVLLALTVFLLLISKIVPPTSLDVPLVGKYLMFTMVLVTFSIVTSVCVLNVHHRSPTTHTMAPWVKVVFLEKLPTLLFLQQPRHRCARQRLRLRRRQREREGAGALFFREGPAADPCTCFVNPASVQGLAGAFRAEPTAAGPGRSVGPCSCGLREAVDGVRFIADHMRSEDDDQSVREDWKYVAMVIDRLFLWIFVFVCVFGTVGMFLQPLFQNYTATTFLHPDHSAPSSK
T2 sequence (P02708 whole entry): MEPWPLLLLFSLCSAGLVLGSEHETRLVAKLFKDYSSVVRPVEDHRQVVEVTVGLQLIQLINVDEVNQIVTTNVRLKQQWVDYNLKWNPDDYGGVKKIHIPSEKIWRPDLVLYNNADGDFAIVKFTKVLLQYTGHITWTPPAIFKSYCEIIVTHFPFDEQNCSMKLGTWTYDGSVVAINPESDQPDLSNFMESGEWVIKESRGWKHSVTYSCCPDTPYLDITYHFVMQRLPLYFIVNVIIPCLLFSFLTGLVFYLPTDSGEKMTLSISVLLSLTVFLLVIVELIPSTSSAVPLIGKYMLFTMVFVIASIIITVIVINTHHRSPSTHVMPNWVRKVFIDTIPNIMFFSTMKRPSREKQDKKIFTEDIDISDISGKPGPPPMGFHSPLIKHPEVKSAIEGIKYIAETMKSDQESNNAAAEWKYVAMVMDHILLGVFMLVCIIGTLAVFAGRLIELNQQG
T2 sequence (P07510 whole entry): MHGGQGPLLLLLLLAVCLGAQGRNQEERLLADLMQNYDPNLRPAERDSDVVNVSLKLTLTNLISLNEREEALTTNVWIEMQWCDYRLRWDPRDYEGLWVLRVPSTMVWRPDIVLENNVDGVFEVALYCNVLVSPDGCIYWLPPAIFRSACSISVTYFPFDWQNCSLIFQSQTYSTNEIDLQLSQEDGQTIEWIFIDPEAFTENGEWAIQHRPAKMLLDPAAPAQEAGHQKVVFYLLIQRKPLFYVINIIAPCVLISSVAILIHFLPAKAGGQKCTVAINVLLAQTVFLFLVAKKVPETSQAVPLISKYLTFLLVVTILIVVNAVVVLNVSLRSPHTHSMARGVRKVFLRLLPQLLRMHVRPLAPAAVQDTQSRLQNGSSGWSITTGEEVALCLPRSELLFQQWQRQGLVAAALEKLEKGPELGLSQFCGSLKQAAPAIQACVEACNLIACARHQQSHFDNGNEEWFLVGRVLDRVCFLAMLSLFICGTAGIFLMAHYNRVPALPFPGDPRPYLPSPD
T2 sequence (P11230 whole entry): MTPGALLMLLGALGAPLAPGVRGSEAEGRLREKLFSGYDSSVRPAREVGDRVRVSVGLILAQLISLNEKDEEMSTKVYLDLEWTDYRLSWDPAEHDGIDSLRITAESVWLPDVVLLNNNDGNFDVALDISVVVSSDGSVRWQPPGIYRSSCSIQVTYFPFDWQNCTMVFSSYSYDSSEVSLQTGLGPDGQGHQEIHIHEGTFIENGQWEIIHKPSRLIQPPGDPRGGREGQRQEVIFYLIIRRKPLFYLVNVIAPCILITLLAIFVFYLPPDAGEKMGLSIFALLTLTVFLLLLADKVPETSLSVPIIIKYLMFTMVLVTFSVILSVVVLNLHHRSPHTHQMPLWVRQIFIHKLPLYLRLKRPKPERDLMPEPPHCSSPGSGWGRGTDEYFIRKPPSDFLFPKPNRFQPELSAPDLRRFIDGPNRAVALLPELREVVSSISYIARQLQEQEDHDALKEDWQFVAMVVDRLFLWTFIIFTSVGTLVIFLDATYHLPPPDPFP
T2 sequence (Q07001 whole entry): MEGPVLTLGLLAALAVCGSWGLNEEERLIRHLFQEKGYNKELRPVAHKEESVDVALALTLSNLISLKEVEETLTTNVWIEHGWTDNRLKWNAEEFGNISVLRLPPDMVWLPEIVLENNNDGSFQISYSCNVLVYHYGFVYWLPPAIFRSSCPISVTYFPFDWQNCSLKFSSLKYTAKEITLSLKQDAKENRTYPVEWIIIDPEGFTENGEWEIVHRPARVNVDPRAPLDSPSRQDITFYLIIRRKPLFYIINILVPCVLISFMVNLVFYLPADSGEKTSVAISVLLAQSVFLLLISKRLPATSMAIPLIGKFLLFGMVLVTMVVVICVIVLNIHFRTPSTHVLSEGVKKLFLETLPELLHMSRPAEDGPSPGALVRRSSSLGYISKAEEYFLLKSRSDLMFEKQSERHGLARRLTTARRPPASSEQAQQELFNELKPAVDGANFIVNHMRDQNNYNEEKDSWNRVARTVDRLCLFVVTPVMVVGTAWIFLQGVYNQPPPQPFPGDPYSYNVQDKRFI

In the case of `COCC[C@H]1C[C@@H]1c1cncc(N2CCCN(C)CC2)c1`, the Ki in data set [1] turned out to be 4810 nM; in data set [4], 33.8 nM; in data set [7] it was 681 nM; in data set [9], 18.1 nM; in data set [11], 25.4 nM. Besides, the results for the IC50 in data set [2], in [3] and in [6] were > 1000 nM, > 10000 nM and > 10000 nM, respectively. Moreover, in [2] (sh-ep1), the pIC50 is < 6. Besides, the EC50 in [5] is > 10000 nM; in data set [8], > 10000 nM; in data set [10], > 1000 nM. Moreover, in [10] (sh-ep1), the pEC50 is < 6.

For the compound `COCC[C@H]1C[C@@H]1c1cncc(N2C[C@@H]3C[C@H]2CN3)c1`, the Ki in data set [12] came out at 4810 nM; in data set [1], 1340 nM; in data set [7] it was 141 nM; in data set [9], 3.1 nM. In addition, the IC50 in data set [3] and in [6] was > 10000 nM in each case. The EC50 in data set [5] and in data set [8] was > 10000 nM in each case.

Take `COCC[C@@H]1C[C@H]1c1cncc(N2C[C@@H]3C[C@H]2CN3)c1`: the inhibition constant Ki in [1] came to 8450 nM; in [7] it was 617 nM; in [9], 43.1 nM. Besides, the 50% inhibitory concentration (IC50) in data set [3] and in data set [6] was > 10000 nM each time. The EC50 in data set [5] and in [8] was > 10000 nM throughout.

For `COCC[C@H]1C[C@@H]1c1cncc(N2CCCNCC2)c1`, the Ki in data set [12] was 460 nM; in data set [1], 151 nM; in data set [4], 2.7 nM; in data set [7], 17 nM; in data set [9], 0.3 nM; in [17], > 10000 nM. In data set [11], this compound gave a Ki of 0.7 nM. In addition, the Efficacy was 74% in data set [2], 81% in data set [14] and -9.3% in data set [15]. The IC50 was 16 nM in [2], > 10000 nM in [3] and > 10000 nM in data set [6]. The result in [13] was Active. Further, the EC50 in data set [5] was > 10000 nM; in data set [8] it was > 10000 nM; in [10], 15.9 nM. In data set [16], the Activity result was “Dose-dependent effect”.

On to `OCCc1cc(-c2cncc(N3CCCNCC3)c2)on1`, for which the Ki was determined as 331 nM in data set [12]; 67.6 nM in data set [1]; 3.5 nM in data set [4]; 42 nM in data set [7]; 0.8 nM in data set [9]; 8100 nM in [17]. The compound also registered a Ki in data set [11] of 0.8 nM. Further, the Efficacy is 68% in data set [2], 58% in [14] and -5% in data set [15]. The IC50 was 50.8 nM in data set [2], > 10000 nM in data set [3] and > 10000 nM in [6]. In addition, the figures for the EC50 in [5], in [8] and in data set [10] were > 10000 nM, > 10000 nM and 30.9 nM, respectively. The outcome in [18] was Active.

`c1cncc(N2CCCNCC2)c1`: the Ki in data set [12] is 62 nM; in data set [1], 71.6 nM; in data set [4], 3.3 nM; in data set [7], 5.1 nM; in [9], 1.1 nM; in [17], 366 nM. Further, the Ki in data set [11] is 3.4 nM.

Take `COCC[C@@H]1C[C@H]1c1cncc(N2CCCNCC2)c1`: the Ki is 256 nM in data set [12]; 168 nM in [1]; 2.7 nM in [4]; 15.8 nM in data set [7]; 0.3 nM in data set [9]; > 10000 nM in [17]. In [11], the Ki was found to be 0.5 nM. Moreover, the Efficacy in data set [2] is 79%; in data set [14], 63%; in data set [15] it was -5.6%. In addition, the IC50 is 15.7 nM in data set [2], > 10000 nM in [3] and > 10000 nM in data set [6]. Further, the values for the EC50 in data set [5], in data set [8] and in data set [10] were > 10000 nM, > 10000 nM and 17.1 nM, respectively. Moreover, in data set [18], the outcome was Active.

Consider `CN1CCCN(c2cncc(-c3cc(CCO)no3)c2)CC1`, for which the Ki in data set [12] is > 10000 nM; in data set [1], 4940 nM; in data set [7] it was 1040 nM; in data set [9] it was 46.3 nM. The IC50 in data set [3] and in data set [6] was > 10000 nM each time. Moreover, the EC50 in data set [5] and in data set [8] was > 10000 nM each time. For the same compound, the inhibition at 10 µM in [19] was < 50%.

As to `c1cncc(N2CC3CC2CN3)c1` (stereo not drawn), the Ki in data set [12] was 15.2 nM; in data set [1], 7.7 nM; in data set [4], 0.8 nM; in [7], 3.1 nM; in data set [9], 0.3 nM; in data set [17], 64.6 nM. Also, in data set [11], the affinity corresponds to a Ki of 1 nM.
